Source: PubChem BioAssay
HKDC1 activator – increases human hexokinase HKDC1 activity. Q2TB90. recombinant HKDC1, G6PDH/diaphorase resazurin fluorescence; active compounds read low. activity change, negative = activation, % at 20 µM. actives 0.056% (n = 340,000). AID 493187;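 active means activation of 40% or more at 20 µM, a change of -40% or lower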
Target sequence (Q2TB90 whole entry, looked up): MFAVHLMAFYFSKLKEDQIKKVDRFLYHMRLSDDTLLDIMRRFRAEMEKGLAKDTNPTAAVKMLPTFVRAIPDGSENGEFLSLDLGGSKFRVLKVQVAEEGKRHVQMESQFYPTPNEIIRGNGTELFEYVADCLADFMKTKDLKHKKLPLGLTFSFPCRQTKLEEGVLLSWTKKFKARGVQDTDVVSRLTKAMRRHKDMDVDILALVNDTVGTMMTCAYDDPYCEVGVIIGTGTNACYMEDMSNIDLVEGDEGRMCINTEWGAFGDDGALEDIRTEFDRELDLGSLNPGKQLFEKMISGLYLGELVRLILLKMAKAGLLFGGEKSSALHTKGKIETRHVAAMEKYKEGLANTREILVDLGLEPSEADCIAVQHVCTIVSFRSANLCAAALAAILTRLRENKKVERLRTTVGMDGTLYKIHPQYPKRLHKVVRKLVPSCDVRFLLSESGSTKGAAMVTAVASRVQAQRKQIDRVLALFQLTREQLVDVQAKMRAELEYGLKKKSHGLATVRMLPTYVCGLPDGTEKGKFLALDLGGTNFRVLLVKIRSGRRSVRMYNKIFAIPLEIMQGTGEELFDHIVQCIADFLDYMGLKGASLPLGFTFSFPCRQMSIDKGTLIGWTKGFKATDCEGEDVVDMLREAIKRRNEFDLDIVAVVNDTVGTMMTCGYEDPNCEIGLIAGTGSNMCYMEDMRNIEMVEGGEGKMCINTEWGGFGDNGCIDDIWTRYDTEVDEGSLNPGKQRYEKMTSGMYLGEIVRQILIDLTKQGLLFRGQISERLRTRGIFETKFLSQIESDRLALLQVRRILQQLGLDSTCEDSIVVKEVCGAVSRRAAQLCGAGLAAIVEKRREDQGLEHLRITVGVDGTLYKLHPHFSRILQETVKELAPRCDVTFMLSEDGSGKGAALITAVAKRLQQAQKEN
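Signal: coupled resazurin-to-resorufin fluorescence, Ex 525/Em 613 nm. Test system: in-house human HKDC1 enzyme, G6PDH and diaphorase coupling enzymes. Quantity: HKDC1 5 µg/mL. Timing: 90 min reaction at room temperature, dark.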
A number is an active result; i = inactive. A selection follows.

SMILES	HKDC1 activator
O=[N+]([O-])c1ccc(NN=Cc2ccc(O)cc2O)nc1	i
Cc1ccccc1NC1=C/C(=N\S(=O)(=O)c2cccs2)c2ccccc2C1=O	i
COc1ccc(C(=O)/C=C/Sc2nc3ccccc3o2)cc1	i
Oc1ccc(/C=N/Nc2ccnc3cc(Cl)ccc23)c(O)c1O	i
Cc1ccccc1NC(=S)N/N=C/c1ccc(O)cc1O	-42
COc1cc(/C=C2\SC(=O)N(c3cccc(Cl)c3)C2=O)cc([N+](=O)[O-])c1O	i
O=C(CNC(=O)c1cccs1)N/N=C/c1ccc(O)cc1O	-46
CCOc1ccc(S(=O)(=O)Nc2cc(SCC(=O)O)c(O)c3ccccc23)cc1	i
NC(=O)[C@H]1CC2(CC(c3cccc(NC(=O)[C@H]4CCC(=O)N4)c3)=NO2)CN1C(=O)c1ccccc1 (stereo not given in full)	i
O=C(O)c1cc(O)c2c(c1)[C@@H]([C@H]1c3cc(C(=O)O)cc(O)c3C(=O)c3c(O[C@@H]4O[C@H](CO)[C@@H](O)[C@H](O)[C@H]4O)cccc31)c1cccc(O[C@@H]3O[C@H](CO)[C@@H](O)[C@H](O)[C@H]3O)c1C2=O	i
O=C(O)c1ccccc1N=Nc1c(O)[nH]c2ccc([N+](=O)[O-])cc12	i
O=C(/C=C/c1ccc(Br)o1)OCc1nc2ccsc2c(=O)[nH]1	i
COc1ccc(N=C2NN=C(c3ccc4c(c3)OCCO4)CS2)cc1	-84
Cc1ccc2oc(C(=O)N3CCC(N4CCSCC4)CC3)c(C)c2c1	i
O=C(c1ccccc1)c1n[nH]c(-c2ccccc2)cc1=O	-42
O=C(CNC(=O)/C=C/c1ccco1)N=Nc1c(O)[nH]c2ccccc12	i
O=C1C=CC2(C=C1)O[C@H](Cc1ccccc1)[C@@H](Cc1ccccc1)O2	i
COc1ccc(OC)c2[nH]c(=O)c(CCNC(=O)c3cc4ccccc4o3)cc12	i
O=C(N/N=C/c1ccc[nH]1)c1sc2ccccc2c1Cl	-42
CC(=O)C1=C(c2ccc(Br)cc2)C(=O)c2ccccc2C1=O	i
COC(=O)CCC(=O)OC1(C)C(=O)C2=CN(C3CCCC3)C(c3ccc(OC)cc3)=CC2=C(Br)C1=O (stereo not given)	i
CCN(CC)c1ccc(/C=N/NC(=O)c2cccc(S(=O)(=O)Nc3ccccc3OC)c2)c(O)c1	-43
COc1ccc(N=c2ssnc2Cl)cc1	-55
CCOc1ccc(N)c(SSc2cc(OCC)ccc2N)c1	-42
COc1ccc2c(c1)CCc1c(C(=O)N3CCCc4ccccc43)noc1-2	i
SMILES	HKDC1 activator
COC1=CC(=O)C(C2CC(=O)c3c(O)cc(O)cc3O2)=CC1=O (stereo not given)	i
O=C1C(O)=CC(=C(c2ccccc2)c2ccccc2)c2ccccc21	i
COc1ccccc1/C=C\C(=O)NCC(=O)N/N=C/c1ccc(O)cc1O	-41
CCc1ccc(S(=O)(=O)Nc2ccc(O)c3ccccc23)cc1	i
O=C1OC(c2ccc3ccccc3c2O)(c2ccc3ccccc3c2O)c2ccccc21	i
O=C(CSc1nnc(CCCN2C(=O)c3cccc4cccc(c34)C2=O)n1-c1ccccc1)N1CCN(CCO)CC1	i
C=CC1=C(C(=O)O)N2C(=O)C(NC(=O)Cc3ccccc3)C2SC1 (stereo not given)	i
CCCC[n+]1c2ccccc2cc2ccccc21	i
O=C(O)c1ccc(N2C(=O)/C(=C/c3ccc(-c4ccc([N+](=O)[O-])cc4)o3)C=C2c2ccccc2)cc1	i
Cc1ccc(S(=O)(=O)/N=C2\C=C(Nc3cccc(C(=O)O)c3)C(=O)c3ccccc32)c(C)c1	i
O=C(O)c1ccc(S(=O)(=O)/N=C2\C=C(Nc3ccccc3F)C(=O)c3ccccc32)cc1	i
CC1(OC(=O)C2CCCC2)C(=O)C=C2C=C(c3ccsc3)N(CCc3c[nH]c4ccccc34)C=C2C1=O (stereo not given)	i
Cc1ccc2cc(CCNC(=O)c3ccc(S(=O)(=O)N4CCCCC4)cc3)c(=O)[nH]c2c1	i
Oc1ccc(/C=N/Nc2ncc(Br)cn2)c(O)c1	i
CC(NC1=CC(=O)c2cccnc2C1=O)C(O)c1ccccc1 (stereo not given)	i
CCc1ccc2c(c1)C(NC(C)=O)C(=O)N2CCN1CCOCC1 (stereo not given)	i
CN(C)c1ccc(Cc2cc3c(O)ccc(O)c3cc(Cc3ccc(N(C)C)cc3)c2=O)cc1	i
O=C(CSc1nc(-c2ccc(F)cc2)nc2c1Cc1ccccc1O2)Nc1cccc(C(=O)O)c1	i
O=C(NC(=S)NNC(=O)c1ccccc1O)c1ccco1	-44
O=C(CSc1nnc(CCCN2C(=O)c3cccc4cccc(c34)C2=O)n1-c1ccccc1)N1CCCCC1	i
O=C(O)CN1C(=O)/C(=C2\C(=O)N(Cc3ccccc3Cl)c3ccccc32)SC1=S	i
CC(=O)Nc1ccc(NC2=C/C(=N/S(=O)(=O)c3cccs3)c3ccccc3C2=O)cc1	i
CC(C)c1nc2oc3c(NCC4CCCO4)ncnc3c2c2c1COC(C)(C)C2 (stereo not given)	i
COc1ccc(CN2C(=O)c3cccnc3C2Nc2cc(Cl)ccc2OC)cc1 (stereo not given)	i
O=C1C=C(NCc2ccccc2)c2ccccc2C1=O	i
SMILES	HKDC1 activator
O=C(N/N=C/c1ccc(O)cc1O)c1ccc(CN2C(=O)c3cccc4cccc2c34)cc1	-41
COc1ccc(Oc2cc(C)nc(Cl)n2)nn1	-78
CCOC(=O)Cn1c2ccc(F)cc2c2nc(C)sc21	-62
CCOC(=O)c1c(C)[nH]c(C2=NNC(=NC3CC3)SC2)c1C	-77
O=C1C=CC(=O)c2c(O)c(N3CCN(CCOCCO)CC3)c(Br)c(O)c21	i
Oc1ccc2ccccc2c1C=NC1CCCCC1	i
O=C1C(Cl)=C(NCCc2ccccc2)C(=O)c2ccccc21	i
COc1ccccc1N(CC(=O)N/N=C/c1c(O)ccc2ccccc12)S(C)(=O)=O	-40
Cc1ccc(C2=NN=C(NC(=O)CSc3nncn3C)SC2)cc1	-144
Cc1onc(-c2ccccc2)c1C(=O)NNC(=S)NC(=O)c1ccc(Br)cc1	-51
COc1ccc(-c2nc3c(c(=O)n(C)c(=O)n3C)n2CC2CC(c3ccccc3)=NO2)cc1OC (stereo not given)	-48
CC(C)CNC(=O)COC(=O)CNC(=O)c1cc(Cl)cc([N+](=O)[O-])c1	-52
COc1ccc(C(=O)/C=C/c2ccsc2)cc1CSCC(=O)O	i
O=C1C(=Cc2ccc(Br)o2)C(=O)c2ccccc21	i
O=C(Sc1nnc(-c2ccccc2)o1)N1c2ccccc2Sc2ccccc21	i
CCOC(=O)/C=C(\C)Sc1cc(O)c2ccccc2c1O	i
CCOC(=O)c1cc2c(=Cc3ccc(N(C)C)cc3)c3ccccc3n2[n+]1C	i
COC1=CC(=O)c2c(ccc3ncnc(N)c23)C1=O	i
O=C(O)CSc1cc(NS(=O)(=O)c2ccc(Br)cc2)c2ccccc2c1O	i
O=C(O)C(Cc1ccccc1)N1C(=O)/C(=C/C=C/c2ccco2)SC1=S (stereo not given)	i
O=C(CCc1ccccc1)NCC(=O)N/N=C/c1ccc(O)cc1O	-43
C=CCn1c(SCC(=O)Nc2sc3c(c2C#N)CCC(C)C3)nc2cc(C(=O)O)ccc2c1=O (stereo not given)	i
Cc1cc2cc(CCNC(=O)c3ccc(S(=O)(=O)N4CCOCC4)cc3)c(=O)[nH]c2cc1C	i
Cc1ccc(C(=O)c2c(C)oc3c2C(=O)C(=O)c2ccccc2-3)cc1	i
CCOc1ccc2nc3cc(N=Nc4ccc(N)nc4N)ccc3c(N)c2c1	i
CN(C)C(=O)/C(C#N)=C\c1cc(Br)c(Sc2ccc(Cl)cc2)o1	i
Cc1cc(SCC(=O)c2cccc([N+](=O)[O-])c2)nc(=O)[nH]1	-54
